In ChEMBL document CHEMBL1147561, “Application of the four-component Ugi condensation for the preparation of sulfated glycoconjugate libraries” (Bioorg Med Chem Lett, 2004):

Assays:
[1] = molecular target: Fibroblast growth factor 1 (Homo sapiens, UniProt P05230); test: Binding affinity for human fibroblast growth factor 1 in surface plasmon resonance (SPR) assay
Outline: (§1)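 SPR solution affinity format: growth factor pre-equilibrated with ligand in solution, mixture passed over a heparin-immobilized sensor chip. Free (unbound) growth factor binding to heparin raises the SPR response and gives its concentration. Kd calculated from the decline in free growth factor concentration versus ligand concentration. Values are mean and SD of at least two independent measurements.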

[2] = molecular target: T1, Fibroblast growth factor 2 (Homo sapiens, UniProt P09038); test: Binding affinity for human fibroblast growth factor 2 in surface plasmon resonance (SPR) assay; outline: as §1
T1 sequence (P09038 143-288 limits assumed): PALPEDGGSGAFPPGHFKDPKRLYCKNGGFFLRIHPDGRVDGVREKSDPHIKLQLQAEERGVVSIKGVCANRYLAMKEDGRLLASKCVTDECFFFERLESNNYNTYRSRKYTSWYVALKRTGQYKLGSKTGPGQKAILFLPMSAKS

[3] = molecular target: T1, Fibroblast growth factor 2; test: Binding affinity for human fibroblast growth factor 2 in surface plasmon resonance (SPR) assay (No binding); outline: as §1

Fibroblast growth factor 1, sequence (P05230 whole entry): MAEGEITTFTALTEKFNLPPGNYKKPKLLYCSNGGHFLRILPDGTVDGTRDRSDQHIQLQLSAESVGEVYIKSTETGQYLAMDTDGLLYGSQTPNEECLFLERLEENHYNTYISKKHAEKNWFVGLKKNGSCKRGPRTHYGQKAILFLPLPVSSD

Compound	Kd [1] [µM]	Kd [2] [µM]	Kd [3] [µM]
O=C(CN(CCOS(=O)(=O)O)C(=O)C1OC(OS(=O)(=O)O)C(OS(=O)(=O)O)C(OS(=O)(=O)O)C1OS(=O)(=O)O)NC1CCCCC1 (centres undefined)	2340	> 800	–
O=C(NC1CCCCC1)C(c1ccccc1)N(Cc1ccccc1)C(=O)C1OC(OS(=O)(=O)O)C(OS(=O)(=O)O)C(OS(=O)(=O)O)C1OS(=O)(=O)O (centres undefined)	62.5	–	> 800
O=C(CN(Cc1ccccc1)C(=O)C1OC(OS(=O)(=O)O)C(OS(=O)(=O)O)C(OS(=O)(=O)O)C1OS(=O)(=O)O)NC1CCCCC1 (centres undefined)	122	254	–
CO[C@H]1O[C@@H](COCC(=O)N(CC(=O)NC2CCCCC2)Cc2ccccc2)[C@@H](OS(=O)(=O)O)[C@H](OS(=O)(=O)O)[C@H]1OS(=O)(=O)O	260	200	–
CO[C@H]1O[C@@H](COCC(=O)N(CCS(=O)(=O)O)CC(=O)NC2CCCCC2)[C@@H](OS(=O)(=O)O)[C@H](OS(=O)(=O)O)[C@H]1OS(=O)(=O)O	296	551	–
O=C(CN(Cc1ccccc1)C(=O)C1OC(OS(=O)(=O)O)C(OS(=O)(=O)O)C(OS(=O)(=O)O)C1O)NC1CCCCC1 (centres undefined)	587	1160	–
O=C(CN(Cc1ccccc1)C(=O)C1OC(OS(=O)(=O)O)C(OS(=O)(=O)O)C(OS(=O)(=O)O)C1OS(=O)(=O)O)NCc1ccccc1 (centres undefined)	104	206	–

These reach a lower Kd [1]. Values come first.

Kd [1] [µM]	Kd [2] [µM]	Kd [3] [µM]	Compound
34.3	287	–	CC(=O)N(CC(=O)NCCO[C@H]1O[C@@H](COS(=O)(=O)O)[C@@H](OS(=O)(=O)O)[C@H](OS(=O)(=O)O)[C@H]1OS(=O)(=O)O)Cc1ccccc1
32.6	27.9	–	CO[C@H]1O[C@@H](COCC(=O)N(CC(=O)NC2CCCCC2)[C@H]2CC[C@H](N(CC(=O)NC3CCCCC3)C(=O)COC[C@@H]3O[C@H](OC)[C@H](OS(=O)(=O)O)[C@@H](OS(=O)(=O)O)[C@@H]3OS(=O)(=O)O)CC2)[C@@H](OS(=O)(=O)O)[C@H](OS(=O)(=O)O)[C@H]1OS(=O)(=O)O
10	34	–	CC(C)(CC(=O)N(CCO[C@H]1O[C@@H](COS(=O)(=O)O)[C@@H](OS(=O)(=O)O)[C@H](OS(=O)(=O)O)[C@H]1OS(=O)(=O)O)CC(=O)NC1CCCCC1)CC(=O)N(CCO[C@H]1O[C@@H](COS(=O)(=O)O)[C@@H](OS(=O)(=O)O)[C@H](OS(=O)(=O)O)[C@H]1OS(=O)(=O)O)CC(=O)NC1CCCCC1
6.36	85	–	O=C(CN(Cc1ccccc1)C(=O)CO[C@@H]1[C@H](OS(=O)(=O)O)O[C@H](COS(=O)(=O)O)[C@H](OS(=O)(=O)O)[C@H]1OS(=O)(=O)O)NCCO[C@H]1O[C@@H](COS(=O)(=O)O)[C@@H](OS(=O)(=O)O)[C@H](OS(=O)(=O)O)[C@H]1OS(=O)(=O)O
4.84	16	–	CO[C@H]1O[C@@H](COCC(=O)N(CC(=O)NCCO[C@H]2O[C@@H](COS(=O)(=O)O)[C@@H](OS(=O)(=O)O)[C@H](OS(=O)(=O)O)[C@H]2OS(=O)(=O)O)Cc2ccccc2)[C@@H](OS(=O)(=O)O)[C@H](OS(=O)(=O)O)[C@H]1OS(=O)(=O)O
